{"source": "paper PMC7489285", "about": "(Molecular cancer therapeutics, 2012)", "key": {"[1]": {"test_system": "neuronal tubulin", "assay": "fluorescence-enhanced tubulin polymerization assay", "type": "biochemical", "conditions": "ratio of tubulin polymerization ED50 values"}, "[2]": {"test_system": "231-BR cells", "assay": "MTT in vitro cytotoxicity assay", "type": "cell-based", "conditions": "Homo sapiens, 72 h, read-out: IC50 values and maximal toxicity", "how_it_was_run": "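231-BR cells seeded at 2,000/well 24 h before compound addition. Ethanol drug stocks were serially diluted into culture medium and added to triplicate wells, then cultured 72 h. Viable cells were read by MTT, normalized to drug-free viable cells at endpoint. At least 3 independent experiments.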"}, "[3]": {"test_system": "231-BR primary tumors", "assay": "breast primary tumor model", "type": "in vivo, mouse"}, "[4]": {"test_system": "231-BR brain metastases", "assay": "experimental brain metastasis model", "type": "in vivo, mouse"}, "[5]": {"test_system": "experimental brain metastases", "conditions": "2 experimental brain metastasis models, radiolabeled drug; cited from earlier work"}, "[6]": {"test_system": "intracerebrally implanted MDA-MB-435, Lu7187 and Lu7466 tumor cells", "conditions": "cited from earlier work; for growth of intracerebrally implanted tumor cells: MDA-MB-435, Lu7187 and Lu7466 cells"}, "[7]": {"test_system": "breast cancer brain metastases", "conditions": "phase II, cited from earlier work"}, "[8]": {"test_system": "breast cancer brain metastases", "conditions": "phase II, cited from earlier work", "remark": "listed apart in the source"}, "[9]": {"conditions": "mice, favorable half-life; cited from earlier work"}}, "note": "pIC50: −log10 of the molar value."}
{"compound": "CC(=O)O[C@@]12CO[C@@H]1C[C@H](O)[C@@]1(C)C(=O)[C@H](O)C3=C(C)[C@@H](OC(=O)[C@H](O)[C@@H](NC(=O)OC(C)(C)C)c4ccccc4)C[C@@](O)([C@@H](OC(=O)c4ccccc4)[C@H]21)C3(C)C", "note": "[Docetaxel]", "values": [{"measurement": "ED50 compound/ ED50 paclitaxel", "setting": "[1]", "value": 1.07}, {"measurement": "pIC50", "setting": "[2]", "value": "> 8.00"}]}
{"compound": "CC(=O)O[C@H]1C(=O)[C@@]2(C)[C@H]([C@H](OC(=O)c3ccccc3)[C@]3(O)C[C@H](OC(=O)[C@H](O)[C@@H](NC(=O)c4ccccc4)c4ccccc4)C(C)=C1C3(C)C)[C@]1(OC(C)=O)CO[C@@H]1C[C@@H]2O", "note": "[Paclitaxel]", "values": [{"measurement": "pIC50", "setting": "[2]", "value": "> 8.00"}, {"measurement": "amount of acetylated tubulin-α in primary tumors", "setting": "[3]; 18 mg/kg i.v. every 4 days ×3, immunofluorescence", "value": "increase"}, {"measurement": "estimated tumor growth rate (slope) of log10 tumor volume", "setting": "[3]; 18 mg/kg i.v. every 4 days ×3 from day 37, days 41 to 48", "value": "−0.0450 ± 0.00743"}, {"measurement": "prevention of brain metastatic colonization", "setting": "[4]; 18 mg/kg ×3, early or late, all points not significant", "value": "ineffective"}, {"measurement": "Ki67-positive 231-BR cells in brain metastases (proliferation), mean", "setting": "[4]; day 28, 48 hours after final late 18 mg/kg treatment, vehicle 56.0% ± 2.22%", "value": "54.4% ± 1.91%"}, {"measurement": "experimental lesions with sufficient uptake to show a cytotoxic response", "setting": "[5]", "value": 10, "unit": "%"}, {"measurement": "growth of intracerebrally implanted tumor cells", "setting": "[6]", "value": "nonsignificant effects"}]}
{"compound": "C=CC[C@H]1C(=O)C(C)(C)[C@@H](O)CC(=O)O[C@H](c2ccc3sc(C)nc3c2)C[C@@H]2O[C@]2(C)CCC[C@H](C)[C@@H]1O", "note": "[Sagopilone]", "values": [{"measurement": "growth of intracerebrally implanted tumor cells", "setting": "[6]", "value": "reduced the growth"}, {"measurement": "weight loss", "setting": "[6]", "value": 6, "unit": "%"}, {"measurement": "BBB penetration", "setting": "[6]; mice, favorable AUC and half-life", "value": "crossed the BBB"}, {"measurement": "patients achieving partial responses", "setting": "[7]; progressive brain metastases after whole brain radiation therapy, two patients", "value": 13.3, "unit": "%"}, {"measurement": "median progression-free survival", "setting": "[7]", "value": 1.4, "unit": "months"}, {"measurement": "overall survival", "setting": "[7]", "value": 5.3, "unit": "months"}]}
{"compound": "C/C(=C\\c1csc(C)n1)[C@@H]1C[C@@H]2O[C@]2(C)CCC[C@H](C)[C@H](O)[C@@H](C)C(=O)C(C)(C)[C@@H](O)CC(=O)N1", "note": "[ixabepilone]", "values": [{"measurement": "pIC50", "setting": "[2]", "value": "> 8.00"}, {"measurement": "toxicity of initial doses", "setting": "[4]; mice, initial 2 doses of 5 mg/kg", "value": "significant toxicity"}]}
{"compound": "C/C(=C\\c1csc(C)n1)[C@@H]1C[C@@H]2O[C@]2(C)CCC[C@H](C)[C@H](O)[C@@H](C)C(=O)C(C)(C)[C@@H](O)CC(=O)O1", "note": "[patupilone]", "values": [{"measurement": "partial responses, patients", "setting": "[8]; 6 of 31", "value": 19, "unit": "%"}, {"measurement": "stable disease, patients", "setting": "[8]; 9 of 31", "value": 29, "unit": "%"}, {"measurement": "incidence of peripheral neuropathy", "setting": "[8]", "value": 27, "unit": "%"}, {"measurement": "brain distribution", "setting": "[9]", "value": "Significant brain distribution"}]}
